Screening results from PubChem.
An excerpt weighted towards active compounds, which were near 3.1% of everything screened.
CTSL1 counter: cathepsin L1 inhibition, PFM18AAP counter-screen; recombinant F. hepatica cathepsin L1, Z-Leu-Arg-MCA fluorescence; inhibition, % at 5.96 µM; actives 0.49% (n = 300,000);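 active = inhibition above the mean of all tested compounds plus 3 SD, set per screening campaign, cut at about 17% in these data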;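 also: 0% = plate median of test compound wells and 100% = 1 µM Z-Phe-Ala-diazomethylketone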
NadD block: blocks S. aureus nicotinate mononucleotide adenylyltransferase; inhibition, % at 20 µM; purified NadD enzyme, colorimetric absorbance read-out; actives 0.78% (n = 360,000); in the data active = inhibition above about 26%
HCV core dimer: blocks dimerization of HCV core protein. inhibition, % at 5 µM. TR-FRET GST/Flag-core106 dimerization, 1536-well. AID 1899. actives 0.33% (n = 300,000);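 active = inhibition above the mean of all tested compounds plus 3 SD, set per screening campaign, cut at about 45% in these data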
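Assay system: GST-tagged and Flag-tagged HCV core protein residues 1-106 / Times: compound-protein-antibody incubation 4 h at 22.5 °C / Signal: time-resolved FRET, ex 340 nm, em 617 and 671 nm / Evaluation: % inhibition based on acceptor/donor emission ratio / Benchmarks: wells lacking GST-core106 and wells with excess unlabelled core106 / Repeats: singlicate, one well per compound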
Myeloid diff MLP: compounds promoting myeloid differentiation; ER-HoxA9 myeloid progenitors, lysozyme-GFP differentiation, flow cytometry; calls only at 10 µM; actives 1% (n = 360,000); AID 624256;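 active = normalized GFP-positive differentiation at or above the plate's own cutoff, the solvent-only control mean plus 3 SD; inconclusive = no clear call, values can overlap the other calls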;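 also: cells exposed to compound for four days before flow analysis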
PP1 inh: blocks human PP1-alpha phosphatase, a PP5 counter-screen; inhibition, % at 6.7 µM; purified PP1alpha, OMFP fluorescence; actives 0.9% (n = 320,000); AID 2235;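 active = inhibition above the mean inhibition of all tested compounds plus 3 SD, computed separately for each screening campaign, cut at about 15% in these data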
Target sequence (P62136 whole entry, looked up): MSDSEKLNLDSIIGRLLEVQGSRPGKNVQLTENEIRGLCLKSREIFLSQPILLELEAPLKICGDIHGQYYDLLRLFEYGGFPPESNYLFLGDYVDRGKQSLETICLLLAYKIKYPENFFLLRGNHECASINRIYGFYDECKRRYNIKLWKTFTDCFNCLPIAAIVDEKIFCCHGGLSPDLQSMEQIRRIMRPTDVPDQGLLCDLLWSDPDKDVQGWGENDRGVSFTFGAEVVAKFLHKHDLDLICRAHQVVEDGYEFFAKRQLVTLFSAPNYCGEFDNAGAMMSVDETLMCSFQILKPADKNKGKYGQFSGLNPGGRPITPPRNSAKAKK
PP5 primary: blocks human protein phosphatase 5 activity | P53041 | purified PP5c, OMFP substrate fluorescence | inhibition, % at 6.7 µM | actives 0.18% (n = 320,000);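 active = inhibition above the campaign's mean inhibition across all tested compounds plus 3 SD, cut at about 9.5% in these data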;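 also: 0% = DMSO only and 100% = 100 µM cantharidin control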
PP1 inh confirm: confirmation of human PP1 phosphatase inhibitors | AID 2358 | actives 52% (n = 1,900) | inhibition, % at 6.7 µM | shares compounds with PP1 inh | purified PP1alpha, OMFP substrate fluorescence;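 active = mean PP1 inhibition above a set limit taken from the earlier primary screen, cut at about 15% in these data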
PP5 counter: counter-screen for PP1 inhibitors: human PP5 phosphatase inhibition; purified PP5c, OMFP fluorescence; actives 4% (n = 1,900); AID 2360; inhibition, % at 6.7 µM; shares compounds with PP1 inh;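 active = mean PP5 inhibition over triplicate wells above about 9.5% taken from the earlier PP1 screen, limit read from the data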
An asterisk follows results filed as active; i = inactive; ? = inconclusive; · = not tested or not shown.

SMILES | CTSL1 counter | NadD block | HCV core dimer | Myeloid diff MLP | PP1 inh | PP5 primary | PP1 inh confirm | PP5 counter
CCc1nnc2n1N=C(c1ccc(-c3cc(Cl)ccc3Cl)o1)CS2 | -2 | 18 | 61* | i | 23* | 2 | 12 | -4
O=C(Cn1cnc2sc(-c3ccccc3)cc2c1=O)NCc1ccco1 | 5 | 1 | 65* | i | 22* | 0 | 19* | 2
COc1ccc(COC(=O)CN2C(=O)NC3(CCCC3)C2=O)cc1F | 1 | -5 | 0 | i | 34* | 0 | -3 | -3
C[C@@H]1CN([C@@H](C)CO)C(=O)CCCn2nncc2CO[C@@H]1CN(C)S(=O)(=O)c1ccc(C#N)cc1 | · | 2 | · | i | · | · | · | ·
C#CCOCCOCCOCCNc1nc(N2CCN(C(=O)CCCCCCCCCCNC(=O)[C@H]([C@@H](C)CC)n3cc(CCCCN=C(N)N)nn3)CC2)nc(N2CCN(C(=O)CCCCCCCCCCNC(=O)[C@@H]([C@H](C)O)n3cc(C)nn3)CC2)n1 | -1 | 40* | 4 | i | 56* | 2 | 47* | 1
O=C(Nc1nc(-c2ccco2)c(-c2ccco2)s1)C1CCC1 | 0 | 9 | 8 | i | 0 | 3 | · | ·
O=C1c2cccc3c(Cl)ccc(c23)C(=O)N1O | 3 | 9 | 8 | i | 38* | 2 | 30* | -6
Cc1ccc(/C=C/c2ccc3cccc(O)c3n2)s1 | 10 | 10 | 6 | i | 20* | 3 | 16* | 2
Cc1ccc(C)c(S(=O)(=O)N2CCN(c3nc(CN4CCOCC4)nc4sc(C)c(C)c34)CC2)c1 | · | 11 | · | i | 13 | 4 | · | ·
COc1cc(/C=C/c2ccc3cccc(O)c3n2)cc(Cl)c1OC | 2 | 8 | -1 | i | 18* | 0 | 26* | 1
CCc1cccc(NC(=O)c2ccc(Cn3c(=O)[nH]c4ccsc4c3=O)cc2)c1 | -3 | 3 | 13 | i | 18* | 2 | 13 | 0
CC(C)(C)c1ccc(OCC(=O)NCC(c2cccs2)N2CCOCC2)cc1 (stereo not given) | 4 | -4 | 4 | i | -3 | -3 | · | ·
CC(C)(C)OC(=O)N[C@@H](CCCCNC(=O)OCc1ccccc1)c1nnc([C@H](CCCCNC(=O)OCc2ccccc2)NC(=O)OC(C)(C)C)o1 | 6 | 0 | 4 | ? | 23* | 5 | 13 | 2
CC(C)(C)c1cc(Br)ccc1OCC(=O)Nc1ncn[nH]1 | 2 | 1 | 3 | i | 23* | 0 | 20* | -2
Cc1c(CN2CCN(CC(C)C)C(CCO)C2)[nH]c2ccc(Cl)cc12 (stereo not given) | -4 | -5 | 3 | i | -2 | 1 | · | ·
CC(=O)N1CCc2c(sc(NC(=O)c3ccc([N+](=O)[O-])o3)c2C(N)=O)C1 | · | 1 | · | ? | · | · | · | ·
Clc1cccc(-c2ccc(/C=N/n3cnnc3)o2)c1 | 4 | -6 | -5 | i | -4 | 2 | · | ·
CSCCC(NC(=O)COc1ccccc1)C(=O)N(C)CC(=O)Nc1c(C)cccc1C (stereo not given) | 5 | -1 | -5 | i | 21* | 0 | -5 | -4
N#Cc1ccsc1NC(=O)CN1CCCCCC1 | 1 | 6 | -6 | i | 2 | 0 | · | ·
Oc1ccccc1C(Nc1nccs1)c1ccc2cccnc2c1O (stereo not given) | -3 | 37* | -2 | ? | 23* | -3 | 20* | -1
CCC(=O)NC(c1ccc(C)cc1)c1ccc2cccnc2c1O (stereo not given) | -1 | 1 | 17 | ? | 1 | 0 | · | ·
Cc1ccc(C(=O)Oc2ccc(C(=O)COC(=O)C3CC(=O)N(Cc4ccco4)C3)cc2)cc1 (stereo not given) | -50 | 7 | 6 | i | 20* | -5 | 15 | -3
COc1cc2ccccc2cc1C(=O)Nc1ccc2oc(=O)ccc2c1 | -1 | 2 | -23 | · | 24* | -1 | 11 | -6
COc1ccc2c(c1)CCC/C2=N\Nc1nc(C(=O)NN)cs1 | 2 | 22 | 6 | i | 22* | 2 | 9 | -4
Cc1ccc(NC(=O)NCC2CCN(Cc3cccc(Cl)c3)CC2)c(Cl)c1 | 2 | -2 | -6 | i | 27* | 2 | -6 | -3
SMILES | CTSL1 counter | NadD block | HCV core dimer | Myeloid diff MLP | PP1 inh | PP5 primary | PP1 inh confirm | PP5 counter
COc1ccc(NC(=O)N(C)C[C@H]2Oc3ncc(Br)cc3C(=O)N([C@H](C)CO)C[C@@H]2C)cc1 | · | -4 | · | i | · | · | · | ·
CSCc1cc(N(C)C)nc(SCc2ccc(Cl)c(Cl)c2)n1 | 1 | 19 | 6 | i | 22* | 1 | 10 | -2
COc1ccc(OC)c2sc(N(CCCN(C)C)C(=O)c3ccc(S(=O)(=O)N4CCc5ccccc5C4)cc3)nc12 | 1 | · | -11 | · | 20* | 3 | 22* | 1
O=C(O)C1C2CCC(O2)C1C(=O)Nc1ccc(F)cc1 (stereo not given) | -2 | -3 | -5 | i | 31* | 44* | 11 | 8
CCOC(=O)c1sc(-c2cccc(C(F)(F)F)c2)nc1O | 1 | -4 | 4 | i | 18* | -2 | 17* | -3
N#C/C(=C\c1ccc(F)cc1)c1nc(-c2ccco2)cs1 | -2 | -2 | -1 | i | -2 | 1 | · | ·
CC(C)CN(C(=O)COC(=O)C12CC3CC(CC(O)(C3)C1)C2)c1c(N)n(Cc2ccccc2)c(=O)[nH]c1=O | · | 2 | · | i | · | · | · | ·
Cc1noc(C)c1NC(=O)N(C)C[C@@H]1Oc2ccc(NC(=O)CCC(F)(F)F)cc2CC(=O)N([C@@H](C)CO)C[C@@H]1C | · | -2 | · | i | · | · | · | ·
Cn1c(=O)c2c(-c3ccccc3)n(-c3ccccc3)cc2n(C)c1=O | · | 5 | · | i | · | · | · | ·
COc1ccccc1-c1ncn(Cc2cccc(-c3ccccc3)c2)c1-c1cc(C)cc(C)c1 | · | · | · | i | · | · | · | ·
CC(=O)N1c2c(ccc3ccccc23)C(C)CC12CCCCC2 (stereo not given) | -1 | -4 | 6 | i | -3 | -1 | · | ·
Cc1ccc(NC(=O)/C(C#N)=C/c2cn(CC(=O)NCc3ccco3)c3ccccc23)cc1C | 0 | 12 | 16 | i | 32* | 1 | 31* | -1
CC1CCN(S(=O)(=O)c2ccc(NC(=O)CN3CCCC3)cc2)CC1 | 0 | -5 | -8 | i | 3 | 1 | · | ·
Cc1ccnc(NC(=O)CCC(=O)N(CC(=O)NCc2ccccc2)Cc2ccccc2)c1 | -3 | 1 | -4 | i | 4 | 2 | · | ·
COc1ccccc1S(=O)(=O)N(C)C[C@H]1OCc2cnnn2CCCC(=O)N([C@@H](C)CO)C[C@@H]1C | · | -1 | · | i | · | · | · | ·
O=C(O)C1C2CCC(O2)C1C(=O)NCc1ccncc1 (stereo not given) | -2 | 0 | -3 | i | 20* | 37* | 15* | 26*
